This passage reports Activity and inhibition results from ChEMBL document CHEMBL4725349, “Discovery of First-in-Class Protein Arginine Methyltransferase 5 (PRMT5) Degraders” (J Med Chem, 2020).

Each structure is given as a SMILES string. Activity calls are given as the source filed them. The rule behind the calls is not given here.

Usually inhibition stands for the share of the control response that was lost under treatment.

Experiment [1] has as its target T1, von Hippel-Lindau disease tumor suppressor/Protein arginine N-methyltransferase 5 (Homo sapiens, UniProt O14744+P40337). The experiment in a line: Induction of VHL-mediated PRMT5 degradation in human MCF7 cells at 0.2 to 5 uM incubated for 6 days by Western blot analysis. It counts as cell-based. The following applies: dose microM 0.2-5, time 6.0 day. The gist of the method:
(§1)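 MCF-7 cells treated 6 d (0.2, 1 and 5 μM for initial screen, or indicated concentrations). RIPA lysates immunoblotted for PRMT5. Band intensity quantified by densitometry to derive DC50 and Dmax as mean ± SD from three independent experiments; screening blots representative of at least two.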

The target in experiment [2] is T1, von Hippel-Lindau disease tumor suppressor/Protein arginine N-methyltransferase 5. Nature of the experiment: Induction of VHL-mediated PRMT5 degradation in human MCF7 cells at 5 uM incubated for 6 days by Western blot analysis. Format: cell-based. The following applies: time 6.0 day. The gist of the method:
as §1
(In general: In western blotting, separated proteins are transferred to a membrane and probed.)

The target of experiment [3] is PRMT5/MEP50 complex (Homo sapiens) (UniProt O14744+Q9BQA1). The experiment in a line: Inhibition of human PRMT5/MEP50 assessed as reduction in methyltransferase activity at 5 uM using histone 4 peptide as substrate in presence of [3H]SAM incubated for 30 mins. Format: protein-complex assay.
The subject of the next experiment is MCF7. The experiment in a line: Antiproliferative activity against human MCF7 cells at 0.1 to 10 uM incubated for 6 days by CellTiter-Glo assay. The following applies: dose microM 0.1-10, time 6.0 day. Format: functional, cell-based. The method, boiled down: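 MCF-7 in DMEM + 10% FBS at 37 °C, 5% CO2. Cells exposed to graded concentrations for 6 d, medium with compound refreshed every other day. CellTiter-Glo luminescence, expressed as viability relative to DMSO control; mean ± SD, n = 3.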
In general terms: ATP-based viability assays read luminescence as a measure of living cells.

Experiment [4] deals with T1, von Hippel-Lindau disease tumor suppressor/Protein arginine N-methyltransferase 5. Nature of the experiment: Induction of VHL-mediated PRMT5 degradation in human MCF7 cells at 1 to 5 uM incubated for 6 days by Western blot analysis. It counts as cell-based. The following applies: dose microM 1-5, time 6.0 day. The gist of the method: as §1

T1 sequence (O14744 whole entry, looked up): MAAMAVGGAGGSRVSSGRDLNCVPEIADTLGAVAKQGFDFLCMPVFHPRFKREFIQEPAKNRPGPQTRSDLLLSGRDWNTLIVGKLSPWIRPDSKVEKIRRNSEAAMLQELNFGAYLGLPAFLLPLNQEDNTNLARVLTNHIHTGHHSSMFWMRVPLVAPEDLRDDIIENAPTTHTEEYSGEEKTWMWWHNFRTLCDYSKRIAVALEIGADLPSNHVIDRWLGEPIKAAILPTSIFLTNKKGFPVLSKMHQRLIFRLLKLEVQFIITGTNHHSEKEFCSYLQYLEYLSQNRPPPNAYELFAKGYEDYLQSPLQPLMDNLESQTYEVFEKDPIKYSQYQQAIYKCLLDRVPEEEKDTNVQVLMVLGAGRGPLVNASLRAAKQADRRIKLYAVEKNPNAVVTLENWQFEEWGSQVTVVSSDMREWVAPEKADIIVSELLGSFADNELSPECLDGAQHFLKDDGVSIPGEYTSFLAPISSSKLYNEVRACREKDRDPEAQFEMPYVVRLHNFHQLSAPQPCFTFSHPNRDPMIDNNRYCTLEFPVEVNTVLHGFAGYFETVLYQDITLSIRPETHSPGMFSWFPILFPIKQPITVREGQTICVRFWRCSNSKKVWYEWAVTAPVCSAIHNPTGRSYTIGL
T1 sequence (P40337 whole entry, looked up): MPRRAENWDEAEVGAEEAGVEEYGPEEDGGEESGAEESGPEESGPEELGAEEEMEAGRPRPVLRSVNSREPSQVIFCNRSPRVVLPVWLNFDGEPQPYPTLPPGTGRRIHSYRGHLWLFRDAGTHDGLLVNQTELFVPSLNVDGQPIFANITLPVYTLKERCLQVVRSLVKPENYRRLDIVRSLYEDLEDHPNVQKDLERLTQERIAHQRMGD

For the molecule `Cc1ncsc1-c1ccc(CNC(=O)[C@@H]2C[C@@H](O)CN2C(=O)[C@@H](NC(=O)COCC(=O)N2CC(Nc3cc(C(=O)NC[C@H](O)CN4CCc5ccccc5C4)ncn3)C2)C(C)(C)C)cc1`, in experiment [1], the result was inactive.
On the same count and under the same terms, then `Cc1ncsc1-c1ccc(CNC(=O)[C@@H]2C[C@@H](O)CN2C(=O)[C@@H](NC(=O)CCCCCCCCCC(=O)N2CC(Nc3cc(C(=O)NC[C@H](O)CN4CCc5ccccc5C4)ncn3)C2)C(C)(C)C)cc1`, with “inactive”.
With `Cc1ncsc1-c1ccc([C@H](C)NC(=O)[C@@H]2C[C@@H](O)CN2C(=O)[C@@H](NC(=O)COCCOCCOCCOCCOCC(=O)N2CC(Nc3cc(C(=O)NC[C@H](O)CN4CCCCC4)ncn3)C2)C(C)(C)C)cc1`, the result (in experiment [2]; with MCF7) was inactive. In experiment [3], the inhibition was determined as 58%.
Consider `Cc1ncsc1-c1ccc(CNC(=O)[C@@H]2C[C@@H](O)CN2C(=O)[C@@H](NC(=O)COCCOCCOCCOCCOCC(=O)N2CC(Nc3cc(C(=O)NC[C@H](O)CN4CCc5ccccc5C4)ncn3)C2)C(C)(C)C)cc1`, for which the outcome in experiment [4] was Active.
